Assay results collected from several papers.
Lines come from different studies, so protocols differ.
MAP2K3: Dual specificity mitogen-activated protein kinase kinase 3 (MAP2K3, Homo sapiens, UniProt P46734)
BCHE: Cholinesterase (BCHE, Equus caballus, UniProt P81908)

`Cc1nn(C)cc1-c1nc2c(N3CCN(Cc4ccc(Cl)cc4)CC3)c(Cl)cnc2[nH]1` has a remaining binding of 100% (MAP2K3; binding; competition with immobilised ligand; 1 µM).
For `CN(C)Cc1ccc(-c2nc3ccccc3s2)c(-c2cccc(O)c2)c1`, the inhibition was 30.7% (Prostaglandin G/H synthase 1 (PTGS1, Ovis aries, UniProt P05979); enzyme activity; inhibitor; absorbance; 10 µM).
`COc1ncccc1-c1cnn2ccc(N3CCN(C(=O)OC(C)C)CC3)nc12` has a remaining binding of 28% (SRSF protein kinase 2 (SRPK2, Homo sapiens, UniProt P78362); binding; competition with immobilised ligand; 1 µM).
The inhibition of `COc1cc2c(cc1OC)C(=O)N(Cc1ccccn1)C2` is reported as -8.8% (BCHE; enzyme activity; inhibitor; Ellman; 1 µM).
`CCN(CC)CCCC[C@H](NC(=O)[C@H](CC(C)C)NC(=O)[C@H](C)NC(=O)[C@H](Cc1ccccc1)NC(=O)c1ccc(C(C)(C)C)cc1)C(=O)N[C@@H](CO)C(=O)OC` has a ΔTm of 0.47 °C (Peregrin, bromodomain (BRPF1, Homo sapiens, UniProt P55201); thermal stability; DSF; 25 µM).
The remaining binding of `Nc1ncc(-c2nc(N3CCOCC3)nc(N3CCOCC3)n2)c(C(F)F)n1` is reported as 76% (Mitogen-activated protein kinase kinase kinase 6 (MAP3K6, Homo sapiens, UniProt O95382); binding; competition with immobilised ligand; 10 µM).
`COc1cc2c(cc1OC)C(=O)N(Cc1ccncc1)C2` gave an inhibition of -0.7% (BCHE; enzyme activity; inhibitor; Ellman; 1 µM).
`O=P(O)(O)O[C@H]1O[C@H](CO)[C@@H](O)[C@H](O)[C@H]1O` has a Km of 920 µM (Glycogen phosphorylase, muscle form (PYGM, Oryctolagus cuniculus, UniProt P00489); enzyme activity; substrate).
With `Cn1cc(-c2cccc(N3CCc4c(sc5c4CC(C)(C)C5)C3=O)c2CO)cc(Nc2ccncn2)c1=O` the inhibition was 2% (MAP2K3; enzyme activity; inhibitor; 1 µM).
With `COc1cc2c(cc1OC)C(=O)N(CC1CCN(Cc3cccc(C#N)c3)CC1)C2` the inhibition was 15.6% (BCHE; enzyme activity; inhibitor; Ellman; 1 µM).
The inhibition of `C#Cc1n[nH]c2c(-c3cn([C@@H](C)c4ccccn4)c(=O)[nH]c3=O)cc(F)cc12` is reported as 12% (Serine/threonine-protein kinase Nek2 (NEK2, Homo sapiens, UniProt P51955); enzyme activity; inhibitor; 0.1 µM).
`COc1cc2c(cc1OC)C(=O)N(Cc1cnc3c(c1)OCCN3C)C2` gave an inhibition of 13.6% (BCHE; enzyme activity; inhibitor; Ellman; 1 µM).
For `O=c1ccc2ccc3occc3c2o1`, the activity vs control was 28.3% (Aldehyde dehydrogenase, dimeric NADP-preferring (ALDH3A1, Homo sapiens, UniProt P30838); enzyme activity; inhibitor; absorbance; 10 µM).
